Measured values: ChEMBL document CHEMBL1949521, “Discovery of CC-930, an orally active anti-fibrotic JNK inhibitor” (Bioorg Med Chem Lett, 2012)

Key:
[1] = target: Mitogen-activated protein kinase 8 (Homo sapiens, UniProt P45983); test: Inhibition of hexa-His-tagged JNK1 expressed in baculoviral system using GST-tagged c-Jun as substrate preincubated for 15 mins prior ATP addition measured after 60 mins by scintillation counting
[2] = target: Mitogen-activated protein kinase 14 (Homo sapiens, UniProt Q16539); test: Inhibition of p38alpha using myelin basic protein as substrate preincubated for 15 mins prior ATP addition measured after 60 mins by scintillation counting
[3] = Oral bioavailability in rat; format: ADME, organism-based; conditions: in vivo
[4] = target: c-Jun N-terminal kinase, JNK (Homo sapiens, UniProt P45983+P53779+P45984); test: Inhibition of JNK-mediated GST tagged c-Jun phosphorylation in human Jurkat T cells compound treated for 30 mins prior anisomycin stimulation measured after 40 mins by fluorescence spectrophotometry; format: cell-based
[5] = Clearance in rat at 2 mg/kg, iv; format: ADME, organism-based; parameters: dose 2 mg/kg, route intravenous; conditions: in vivo
Outline: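 Rats dosed intravenously at 2 mg/kg in a solution of 5% DMA and 30% PEG 400.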

[6] = AUC in po dosed rat; format: ADME, organism-based; conditions: plasma
Rattus norvegicus = test: Antiinflammatory activity in CD rat assessed as inhibition of LPS-stimulated TNFalpha production at 30 mg/kg, po administered 1 hr prior LPS challenge measured after 90 mins by ELISA; format: functional
Outline: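 Acute PK-PD model in rats: compound given by oral gavage at 10 or 30 mg/kg, then lipopolysaccharide injected, and plasma TNF-alpha release measured.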

[7] = AUC in rat at 10 mg/kg, po; format: ADME, organism-based; parameters: dose 10 mg/kg, route oral; conditions: plasma
Outline: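 Oral dose of 10 mg/kg given as a suspension in aqueous 0.5% CMC/0.25% Tween 80. Plasma AUC, Cmax and Tmax were taken from the oral arm. Bioavailability was derived against the intravenous arm in the same species.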

Mitogen-activated protein kinase 14, sequence (Q16539 whole entry): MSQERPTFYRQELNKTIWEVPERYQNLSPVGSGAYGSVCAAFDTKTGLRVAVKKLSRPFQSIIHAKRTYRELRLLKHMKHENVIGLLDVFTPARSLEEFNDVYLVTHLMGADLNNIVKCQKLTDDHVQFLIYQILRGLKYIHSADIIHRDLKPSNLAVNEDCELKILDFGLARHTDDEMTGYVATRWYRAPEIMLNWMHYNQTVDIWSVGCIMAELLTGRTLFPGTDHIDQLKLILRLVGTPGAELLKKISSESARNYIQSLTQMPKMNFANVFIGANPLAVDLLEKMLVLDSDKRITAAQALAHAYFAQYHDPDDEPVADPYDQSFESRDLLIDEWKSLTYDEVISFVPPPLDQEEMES
Mitogen-activated protein kinase 8, sequence (P45983 whole entry): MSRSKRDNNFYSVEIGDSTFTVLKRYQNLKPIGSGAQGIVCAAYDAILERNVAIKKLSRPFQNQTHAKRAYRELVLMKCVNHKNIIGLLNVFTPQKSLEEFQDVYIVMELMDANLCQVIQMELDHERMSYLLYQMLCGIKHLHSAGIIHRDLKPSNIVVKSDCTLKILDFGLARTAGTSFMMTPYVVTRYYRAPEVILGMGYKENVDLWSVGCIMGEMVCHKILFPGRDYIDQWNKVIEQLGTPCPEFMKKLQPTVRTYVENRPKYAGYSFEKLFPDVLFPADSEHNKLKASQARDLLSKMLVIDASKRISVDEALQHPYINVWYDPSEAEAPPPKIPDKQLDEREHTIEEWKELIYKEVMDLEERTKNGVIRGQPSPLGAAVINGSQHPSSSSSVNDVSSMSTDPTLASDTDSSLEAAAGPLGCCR

SMILES	IC50 [1]	IC50 [2]	bioavailability [3]	IC50 [4]	clearance [5]	AUC [6]	inhibition in vivo at 30 mg/kg (Rattus norvegicus)	AUC [7]
CC(C)Nc1ncc2nc(Nc3c(F)cc(F)cc3F)n([C@H]3CC[C@@H](C(=O)N4CCOCC4)CC3)c2n1	0.063 µM	6.4 µM	20%	0.23 µM	26 mL/min/kg	2.4 µM·h	58%	
O[C@H]1CC[C@H](Nc2ncc3nc(Nc4ccc(F)cc4F)n(C4CCOCC4)c3n2)CC1	0.39 µM	2.7 µM	70%	0.86 µM	21 mL/min/kg			12 µM·h
CCO[C@H]1CC[C@H](Nc2ncc3nc(Nc4ccc(F)cc4F)n(C4CCOCC4)c3n2)CC1	0.54 µM	> 3 µM		1.6 µM				
N[C@H]1CC[C@H](Nc2ncc3nc(Nc4ccc(F)cc4F)n(C4CCCC4)c3n2)CC1			8%		66 mL/min/kg			0.36 µM·h
CC(C)(O)[C@H]1CC[C@H](Nc2ncc3nc(Nc4ccc(F)cc4F)n(C4CCOCC4)c3n2)CC1	0.32 µM	0.98 µM		1.7 µM				
CC(C)(O)[C@H]1CC[C@H](Nc2ncc3nc(Nc4ccc(F)cc4F)n(C4CCCC4)c3n2)CC1	0.17 µM	0.29 µM		1.8 µM				
CC(C)(O)[C@H]1CC[C@@H](c2ncc3nc(Nc4ccc(F)cc4F)n(C4CCOCC4)c3n2)C1	1.3 µM	> 3 µM		1.7 µM				
C[C@]1(O)CC[C@H](Nc2ncc3nc(Nc4ccc(F)cc4F)n(C4CCOCC4)c3n2)CC1	1.2 µM	> 3 µM		2.5 µM				
